This is an account of results in ChEMBL document CHEMBL4118021, “Studies of TAK1-centered polypharmacology with novel covalent TAK1 inhibitors” (Bioorg Med Chem, 2017).

Calls of active or inactive are those of the source. No cut-off for these calls is given here.

In general, inhibition refers to the change of the read-out against control, counted positive when it falls.

In test [1] the target is Protein NipSnap homolog 1 (Homo sapiens) (UniProt Q9BPW8). Description: Binding affinity to NIPSNAP1 in human NCI-H23 cells at 1 uM by mass spectrometry based pull down assay. In kind it is cell-based.
Test [2] has as its target Protein LSM12 (Homo sapiens) (UniProt Q3MHD2). Description: Binding affinity to LSM12 in human NCI-H23 cells at 1 uM by mass spectrometry based pull down assay. The format is cell-based.
In test [3] the target is DnaJ homolog subfamily B member 6 (Homo sapiens) (UniProt O75190). Put plainly: Binding affinity to DNAJB6 in human NCI-H23 cells at 1 uM by mass spectrometry based pull down assay. In kind it is cell-based.
The target of test [4] is N-acetyl-D-glucosamine kinase (Homo sapiens) (UniProt Q9UJ70). Put plainly: Binding affinity to NAGK in human NCI-H23 cells at 1 uM by mass spectrometry based pull down assay. The format is cell-based.
Test [5] has as its target Protein transport protein Sec16A (Homo sapiens) (UniProt O15027). Description: Binding affinity to SEC16A in human NCI-H23 cells at 1 uM by mass spectrometry based pull down assay. In kind it is cell-based.
The target in test [6] is Aspartyl aminopeptidase (Homo sapiens) (UniProt Q9ULA0). Description: Binding affinity to DNPEP in human NCI-H23 cells at 1 uM by mass spectrometry based pull down assay. In kind it is cell-based.
Test [7] has as its target Methylosome protein WDR77 (Homo sapiens) (UniProt Q9BQA1). Put plainly: Binding affinity to WDR77 in human NCI-H23 cells at 1 uM by mass spectrometry based pull down assay. The format is cell-based.
Test [8] has as its target Tropomyosin alpha-4 chain (Homo sapiens) (UniProt P67936). Put plainly: Binding affinity to TPM4 in human NCI-H358 cells at 1 uM by mass spectrometry based pull down assay. In kind it is cell-based.
The target in test [9] is Calcyclin-binding protein (Homo sapiens) (UniProt Q9HB71). Put plainly: Binding affinity to CACYBP in human NCI-H358 cells at 1 uM by mass spectrometry based pull down assay. The format is cell-based.
Test [10] deals with Beclin-1 (Homo sapiens) (UniProt Q14457). Description: Binding affinity to BECN1 in human NCI-H358 cells at 1 uM by mass spectrometry based pull down assay. In kind it is cell-based.
The target in test [11] is TGF-beta-activated kinase 1 and MAP3K7-binding protein 1 (Homo sapiens) (UniProt Q15750). Put plainly: Binding affinity to TAB1 in human NCI-H358 cells at 1 uM by mass spectrometry based pull down assay. In kind it is cell-based.
Test [12] addresses T1, Dual specificity mitogen-activated protein kinase kinase 4 (Homo sapiens) (UniProt P45985).
T1 sequence (whole entry): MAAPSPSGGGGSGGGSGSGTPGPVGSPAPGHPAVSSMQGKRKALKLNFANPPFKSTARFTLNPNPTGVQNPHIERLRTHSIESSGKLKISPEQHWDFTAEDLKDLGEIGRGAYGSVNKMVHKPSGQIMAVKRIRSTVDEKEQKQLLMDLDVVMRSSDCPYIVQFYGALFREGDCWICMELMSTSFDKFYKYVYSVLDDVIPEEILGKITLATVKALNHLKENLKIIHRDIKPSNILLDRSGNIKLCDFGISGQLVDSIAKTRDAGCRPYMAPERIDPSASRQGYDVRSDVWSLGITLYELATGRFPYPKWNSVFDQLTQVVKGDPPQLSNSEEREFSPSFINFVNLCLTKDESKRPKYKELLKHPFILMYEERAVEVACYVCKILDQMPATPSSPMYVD
Put plainly: Binding affinity to MAP2K4 in human NCI-H358 cells at 1 uM by mass spectrometry based pull down assay. In kind it is cell-based.

For test [13], the target named is Sequestosome-1 (Homo sapiens) (UniProt Q13501). Description: Binding affinity to SQSTM1 in human NCI-H358 cells at 1 uM by mass spectrometry based pull down assay. In kind it is cell-based.
Test [14] addresses Vesicle-fusing ATPase (Homo sapiens) (UniProt P46459). Put plainly: Binding affinity to NSF in human NCI-H358 cells at 1 uM by mass spectrometry based pull down assay. The format is cell-based.
Test [15] has as its target Kinesin-like protein KIF15 (Homo sapiens) (UniProt Q9NS87). Put plainly: Binding affinity to KIF15 in human NCI-H358 cells at 1 uM by mass spectrometry based pull down assay. In kind it is cell-based.
Test [16] has as its target Lysine--tRNA ligase (Homo sapiens) (UniProt Q15046). Description: Binding affinity to KARS in human NCI-H358 cells at 1 uM by mass spectrometry based pull down assay. In kind it is cell-based.
Test [17] has as its target ATP synthase F(1) complex subunit alpha, mitochondrial (Homo sapiens) (UniProt P25705). Description: Binding affinity to ATP5A1 in human NCI-H358 cells at 1 uM by mass spectrometry based pull down assay. In kind it is cell-based.
For test [18], the target named is T2, Mitogen-activated protein kinase kinase kinase 7 (Homo sapiens) (UniProt O43318).
T2 sequence (whole entry): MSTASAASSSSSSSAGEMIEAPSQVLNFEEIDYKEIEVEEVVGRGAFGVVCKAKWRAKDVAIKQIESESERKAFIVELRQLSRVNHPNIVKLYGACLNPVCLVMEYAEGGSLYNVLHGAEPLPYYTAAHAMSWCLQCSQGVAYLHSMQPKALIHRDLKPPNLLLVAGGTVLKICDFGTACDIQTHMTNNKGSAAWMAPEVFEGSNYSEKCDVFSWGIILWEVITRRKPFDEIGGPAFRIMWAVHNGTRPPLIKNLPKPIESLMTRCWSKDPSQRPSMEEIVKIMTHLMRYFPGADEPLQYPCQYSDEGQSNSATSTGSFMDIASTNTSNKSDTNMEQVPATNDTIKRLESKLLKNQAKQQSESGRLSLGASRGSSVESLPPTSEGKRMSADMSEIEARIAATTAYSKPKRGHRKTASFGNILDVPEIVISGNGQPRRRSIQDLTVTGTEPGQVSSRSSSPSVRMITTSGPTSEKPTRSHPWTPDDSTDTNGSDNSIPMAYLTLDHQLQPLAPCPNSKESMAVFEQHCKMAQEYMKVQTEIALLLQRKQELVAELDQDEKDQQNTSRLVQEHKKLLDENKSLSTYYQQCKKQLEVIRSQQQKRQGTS
Put plainly: Inhibition of TAK1 in RA patient-derived synovial fibroblasts assessed as inhibition of TNFalpha-induced cytokine secretion at 3 uM preincubated for 3 hrs followed by TNFalpha stimulation measured after 18 hrs by sandwich immunoassay. A digest of the protocol:
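Primary RA synovial fibroblasts (donor RA2159) seeded 1000 cells/well and grown ~24 h at 37 °C, 5% CO2. Starved overnight in basal medium, then ~4 h in basal medium with 0.1% BSA. Two adjacent wells pooled per replicate, in biological duplicate. Supernatants diluted 1:3 and run on Luminex 27-plex/21-plex sandwich immunoassays for 48 analytes, with spiked-ligand and mock-supernatant background controls.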

The target in test [19] is Cyclin-dependent kinase-like 2 (Homo sapiens) (UniProt Q92772). Description: Inhibition of human CDKL2 (1 to 327 residues) expressed in bacterial expression system assessed as enzyme activity at 1 uM by KINOMEScan assay relative to control. Set-up: scale not given: the % may be the effect or the level left. A digest of the protocol: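 In vitro ATP-site competition binding assay (KinomeScan) across a panel of 456 kinases. Compound was tested at 1 and 10 μM. The read-out is the binding inhibition score relative to control.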

Test [20] deals with Receptor-interacting serine/threonine-protein kinase 4 (Homo sapiens) (UniProt P57078). Put plainly: Inhibition of ANKRD3 in human SKCO1 cells at 1 uM after 4 hrs using biotin labeled TWLAIKCSPSLHVDDR probe by mass-spectrometric analysis relative to control. The format is cell-based.

Methylosome protein WDR77 (Homo sapiens), sequence (Q9BQA1 whole entry): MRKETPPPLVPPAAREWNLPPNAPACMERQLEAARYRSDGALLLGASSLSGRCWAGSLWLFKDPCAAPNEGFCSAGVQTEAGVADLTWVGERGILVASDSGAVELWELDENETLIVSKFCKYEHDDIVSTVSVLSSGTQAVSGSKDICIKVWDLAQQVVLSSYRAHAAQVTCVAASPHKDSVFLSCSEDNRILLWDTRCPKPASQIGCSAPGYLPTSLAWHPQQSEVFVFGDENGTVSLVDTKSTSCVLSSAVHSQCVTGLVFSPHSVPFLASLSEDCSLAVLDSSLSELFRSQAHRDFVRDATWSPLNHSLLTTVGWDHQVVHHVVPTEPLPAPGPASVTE
ATP synthase F(1) complex subunit alpha, mitochondrial (Homo sapiens), sequence (P25705 whole entry, one chain of several): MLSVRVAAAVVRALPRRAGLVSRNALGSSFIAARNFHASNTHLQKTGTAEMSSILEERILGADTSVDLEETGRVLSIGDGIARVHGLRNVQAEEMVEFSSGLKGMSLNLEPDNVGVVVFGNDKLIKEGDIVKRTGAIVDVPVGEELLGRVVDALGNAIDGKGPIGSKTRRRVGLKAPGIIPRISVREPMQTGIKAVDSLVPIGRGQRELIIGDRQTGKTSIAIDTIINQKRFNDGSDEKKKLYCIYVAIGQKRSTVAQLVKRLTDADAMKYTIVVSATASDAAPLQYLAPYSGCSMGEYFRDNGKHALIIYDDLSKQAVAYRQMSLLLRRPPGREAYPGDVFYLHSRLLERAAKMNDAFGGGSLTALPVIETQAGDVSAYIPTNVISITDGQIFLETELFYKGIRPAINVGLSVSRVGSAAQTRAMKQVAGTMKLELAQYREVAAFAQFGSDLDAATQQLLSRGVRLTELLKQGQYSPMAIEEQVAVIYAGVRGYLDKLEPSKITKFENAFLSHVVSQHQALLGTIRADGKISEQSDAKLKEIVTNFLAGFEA
Calcyclin-binding protein (Homo sapiens), sequence (Q9HB71 whole entry): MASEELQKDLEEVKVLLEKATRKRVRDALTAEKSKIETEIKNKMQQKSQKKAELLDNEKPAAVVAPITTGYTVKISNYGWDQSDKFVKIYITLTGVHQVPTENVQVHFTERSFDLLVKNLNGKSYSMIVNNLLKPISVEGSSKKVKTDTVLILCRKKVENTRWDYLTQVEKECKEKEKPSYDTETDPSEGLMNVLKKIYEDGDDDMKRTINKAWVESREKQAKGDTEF
Kinesin-like protein KIF15 (Homo sapiens), sequence (Q9NS87 whole entry): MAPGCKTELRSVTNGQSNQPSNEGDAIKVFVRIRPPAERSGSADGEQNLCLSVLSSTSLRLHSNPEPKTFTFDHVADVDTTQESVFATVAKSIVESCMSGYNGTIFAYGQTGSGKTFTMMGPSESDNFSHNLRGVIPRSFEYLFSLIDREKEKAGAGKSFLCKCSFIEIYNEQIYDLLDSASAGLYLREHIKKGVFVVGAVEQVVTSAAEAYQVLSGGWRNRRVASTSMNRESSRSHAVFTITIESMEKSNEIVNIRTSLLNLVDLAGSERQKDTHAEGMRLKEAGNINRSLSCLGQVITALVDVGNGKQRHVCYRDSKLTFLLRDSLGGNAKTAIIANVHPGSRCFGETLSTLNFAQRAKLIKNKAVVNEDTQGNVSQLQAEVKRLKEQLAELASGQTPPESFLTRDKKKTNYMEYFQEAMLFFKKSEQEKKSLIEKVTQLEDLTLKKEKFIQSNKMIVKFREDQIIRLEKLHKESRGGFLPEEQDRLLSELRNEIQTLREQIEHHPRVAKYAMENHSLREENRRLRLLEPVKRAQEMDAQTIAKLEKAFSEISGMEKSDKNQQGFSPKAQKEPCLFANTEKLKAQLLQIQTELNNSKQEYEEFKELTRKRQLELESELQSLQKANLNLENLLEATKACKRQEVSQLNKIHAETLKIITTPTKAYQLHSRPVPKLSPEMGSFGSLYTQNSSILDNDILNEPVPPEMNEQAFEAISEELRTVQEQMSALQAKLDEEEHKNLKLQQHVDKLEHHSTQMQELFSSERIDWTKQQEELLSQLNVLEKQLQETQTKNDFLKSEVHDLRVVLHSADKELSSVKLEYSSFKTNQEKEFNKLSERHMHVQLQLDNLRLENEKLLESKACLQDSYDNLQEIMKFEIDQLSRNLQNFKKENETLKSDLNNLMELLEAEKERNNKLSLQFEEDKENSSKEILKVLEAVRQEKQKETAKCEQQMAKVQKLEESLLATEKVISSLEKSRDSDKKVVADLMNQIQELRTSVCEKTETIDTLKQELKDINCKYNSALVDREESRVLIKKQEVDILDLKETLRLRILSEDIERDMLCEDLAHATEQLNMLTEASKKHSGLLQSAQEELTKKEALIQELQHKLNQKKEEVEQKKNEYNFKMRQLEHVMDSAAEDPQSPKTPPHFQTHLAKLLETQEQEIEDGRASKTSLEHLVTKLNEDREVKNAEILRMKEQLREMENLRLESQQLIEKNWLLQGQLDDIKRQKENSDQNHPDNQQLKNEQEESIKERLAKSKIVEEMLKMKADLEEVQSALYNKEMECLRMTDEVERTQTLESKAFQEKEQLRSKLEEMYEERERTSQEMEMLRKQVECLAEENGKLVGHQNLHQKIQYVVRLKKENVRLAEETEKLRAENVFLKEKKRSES
Protein transport protein Sec16A (Homo sapiens), sequence (O15027 whole entry): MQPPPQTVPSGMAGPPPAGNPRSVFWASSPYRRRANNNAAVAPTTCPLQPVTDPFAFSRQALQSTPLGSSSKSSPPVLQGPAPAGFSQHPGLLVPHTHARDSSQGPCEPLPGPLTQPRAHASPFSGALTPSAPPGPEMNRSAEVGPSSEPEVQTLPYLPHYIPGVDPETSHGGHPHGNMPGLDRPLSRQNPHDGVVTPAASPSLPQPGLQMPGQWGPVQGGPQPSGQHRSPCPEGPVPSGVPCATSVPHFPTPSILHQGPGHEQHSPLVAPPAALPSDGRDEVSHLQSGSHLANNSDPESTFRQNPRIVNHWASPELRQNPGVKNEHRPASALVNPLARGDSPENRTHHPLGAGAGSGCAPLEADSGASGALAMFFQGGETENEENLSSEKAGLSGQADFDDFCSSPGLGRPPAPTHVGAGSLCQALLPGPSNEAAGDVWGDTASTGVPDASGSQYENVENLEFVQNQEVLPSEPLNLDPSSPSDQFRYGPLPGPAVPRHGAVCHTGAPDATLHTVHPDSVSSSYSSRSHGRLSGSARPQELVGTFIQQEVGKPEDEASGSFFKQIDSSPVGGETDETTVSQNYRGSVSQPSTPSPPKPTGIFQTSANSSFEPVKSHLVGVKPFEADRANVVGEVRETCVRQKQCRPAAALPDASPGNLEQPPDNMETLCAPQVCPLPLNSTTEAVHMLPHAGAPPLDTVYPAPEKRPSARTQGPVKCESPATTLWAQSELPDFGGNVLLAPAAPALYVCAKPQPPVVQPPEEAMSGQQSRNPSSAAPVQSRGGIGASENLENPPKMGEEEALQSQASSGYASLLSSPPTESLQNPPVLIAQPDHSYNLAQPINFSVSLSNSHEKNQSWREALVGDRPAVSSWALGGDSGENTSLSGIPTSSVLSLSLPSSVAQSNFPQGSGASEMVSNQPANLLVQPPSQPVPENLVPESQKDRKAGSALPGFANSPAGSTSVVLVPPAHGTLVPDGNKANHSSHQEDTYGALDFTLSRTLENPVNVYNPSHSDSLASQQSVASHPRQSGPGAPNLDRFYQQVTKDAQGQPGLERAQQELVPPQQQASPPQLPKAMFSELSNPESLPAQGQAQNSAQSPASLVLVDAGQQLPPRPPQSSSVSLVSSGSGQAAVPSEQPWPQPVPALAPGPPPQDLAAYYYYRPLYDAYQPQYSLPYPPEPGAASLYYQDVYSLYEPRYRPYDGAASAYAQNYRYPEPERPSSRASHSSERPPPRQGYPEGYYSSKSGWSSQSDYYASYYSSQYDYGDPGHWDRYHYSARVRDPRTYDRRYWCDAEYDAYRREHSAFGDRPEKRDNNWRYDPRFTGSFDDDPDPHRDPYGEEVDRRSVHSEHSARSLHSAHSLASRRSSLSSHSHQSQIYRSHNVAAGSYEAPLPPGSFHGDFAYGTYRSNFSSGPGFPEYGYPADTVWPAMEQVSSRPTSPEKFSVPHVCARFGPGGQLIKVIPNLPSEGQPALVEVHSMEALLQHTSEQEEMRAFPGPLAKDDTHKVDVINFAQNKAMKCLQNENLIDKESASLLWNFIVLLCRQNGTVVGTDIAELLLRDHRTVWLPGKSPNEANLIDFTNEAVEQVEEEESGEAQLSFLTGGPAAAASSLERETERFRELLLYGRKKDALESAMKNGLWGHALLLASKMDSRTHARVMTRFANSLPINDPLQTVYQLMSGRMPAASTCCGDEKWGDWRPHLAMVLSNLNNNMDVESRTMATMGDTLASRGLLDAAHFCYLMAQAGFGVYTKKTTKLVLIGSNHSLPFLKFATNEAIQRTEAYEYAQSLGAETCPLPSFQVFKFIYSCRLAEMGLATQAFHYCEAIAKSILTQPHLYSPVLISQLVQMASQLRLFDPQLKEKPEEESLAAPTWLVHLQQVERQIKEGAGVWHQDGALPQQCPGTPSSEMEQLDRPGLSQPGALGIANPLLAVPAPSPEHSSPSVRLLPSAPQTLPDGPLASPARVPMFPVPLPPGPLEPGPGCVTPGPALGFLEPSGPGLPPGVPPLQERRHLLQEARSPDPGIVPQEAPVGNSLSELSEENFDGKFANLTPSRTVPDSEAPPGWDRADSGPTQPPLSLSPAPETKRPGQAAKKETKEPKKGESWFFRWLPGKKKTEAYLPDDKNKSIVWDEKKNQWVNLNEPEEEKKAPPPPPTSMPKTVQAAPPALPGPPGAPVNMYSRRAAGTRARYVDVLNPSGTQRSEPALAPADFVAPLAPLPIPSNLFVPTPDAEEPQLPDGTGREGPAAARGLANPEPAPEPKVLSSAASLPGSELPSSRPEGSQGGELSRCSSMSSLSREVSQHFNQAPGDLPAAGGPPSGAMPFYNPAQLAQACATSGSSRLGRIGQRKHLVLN
Protein LSM12 (Homo sapiens), sequence (Q3MHD2 whole entry): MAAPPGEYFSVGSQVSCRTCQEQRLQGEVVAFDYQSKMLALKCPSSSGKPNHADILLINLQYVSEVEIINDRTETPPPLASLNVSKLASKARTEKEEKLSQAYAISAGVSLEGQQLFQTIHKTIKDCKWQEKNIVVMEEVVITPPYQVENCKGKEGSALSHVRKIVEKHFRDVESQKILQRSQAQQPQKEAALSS

On to `C=CC(=O)Nc1ccccc1Nc1nc(Nc2ccc(N3CCN(CCOCCOCCOCCNC(=O)CCCC[C@@H]4SC[C@@H]5NC(=O)N[C@@H]54)CC3)cc2)ncc1Cl`, for which the outcome in test [1], in test [2], in [3], in [4], in [5] and in test [6] was Active. The outcome in [7], in test [8], in test [9], in [10], in test [11] and in test [12] was Active. For the same compound, the outcome in test [13], in [14], in test [15], in test [16] and in test [17] was Active.
For the compound `C=CC(=O)Nc1ccccc1Oc1nc(Nc2cnn(CCOC)c2)ncc1Cl`, in test [18], the inhibition result was “Active”.
For the compound `COc1cc(O)c2c(c1)/C=C/C[C@H](O)[C@H](O)C(=O)/C=C\C[C@H](C)OC2=O`, the Activity in test [19] is 76%.
For the compound `C=CC(=O)Nc1ccccc1Nc1nc(Nc2ccc(N3CCN(C)CC3)cc2)ncc1Cl`, the inhibition in test [20] was -0.1%.
